Key:
[1] = Inhibition of alpha-glucosidase (unknown origin) using p-nitrophenyl-alpha-D-glucopyranoside substrate incubated for 10 mins by UV spectrophotometry
Method in brief: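 α-Glucosidase (0.1 unit/ml) preincubated with compound 1 h at 37 °C. Reaction started with 10 mM p-nitrophenyl substrate in 100 mM phosphate buffer pH 6.8, run 10 min at 37 °C, and stopped with 0.1 M Na₂CO₃.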

[2] = Inhibition of alpha-galactosidase (unknown origin) using p-nitrophenyl-alpha-D-galactopyranoside substrate incubated for 10 mins by UV spectrophotometry
Method in brief: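 α-Galactosidase (0.1 unit/ml) preincubated with compound 1 h at 37 °C. Substrate added in 200 mM sodium acetate buffer, reaction run 10 min at 37 °C, and stopped with 200 mM borate buffer pH 9.8.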

[3] = tested on: PBMC; experiment: Immunosuppressive activity in human PBMC assessed as inhibition of cell proliferation using (methyl-3H)thymidine by mixed lymphocyte reaction assay; assay type: functional, cell-based
Method in brief: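 PBMCs at 1.2 × 10⁶ cells/ml in RPMI-1640 with 10% heat-inactivated FCS and antibiotics. 100 µl of each cell suspension mixed with 20 µl diluted compound and cultured 6 days at 37 °C, 5% CO₂. 1 µCi (methyl-³H)thymidine per well added for the last 18 h. Cells harvested on glass filters and cpm counted by liquid scintillation.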

[4] = tested on: B cell; experiment: Immunosuppressive activity in CPG oligonucleotide-induced human B cells assessed as inhibition of IgG production by immune assay; assay type: functional, cell-based
Method in brief: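 Human B cells stimulated with CpG oligonucleotide and cultured with compound for 7 days at 37 °C, 5% CO₂. IgG concentration in supernatants then measured by immunoassay.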

[5] = tested on: Jurkat; experiment: Cytotoxicity against human Jurkat cells assessed as cell viability after 3 hrs by WST1 assay; assay type: functional, cell-based; details: 48 h, in the assay text read “after 48 hrs” for “after 3 hrs”
Method in brief: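 Jurkat cells in exponential growth seeded at 50 × 10³ per 200 µl complete medium, with compound dilution added (20 µl) and incubated 48 h at 37 °C, 5% CO₂. Untreated cells set maximum viability and 1% Triton X-100 (last 15 min) set minimum. After a further 3 h at 37 °C, optical density read at 450 nm.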

[6] = target: alpha-mannosidase (Canavalia ensiformis); experiment: Inhibition of jack bean alpha-mannosidase using p-nitrophenyl-alpha-D-mannopyranoside substrate incubated for 10 mins by UV spectrophotometry

| Compound | IC50 [1] | IC50 [2] | IC50 [3] | IC50 [4] | IC50 [5] | IC50 ([1]; read-out: IC50) | IC50 ([2]; read-out: IC50) | IC50 [6] |
| --- | --- | --- | --- | --- | --- | --- | --- | --- |
| CCCCCCCCCCN1C[C@@H](O)C(O)(CCO)[C@@H](O)C1 (stereo partly specified) | Not Active | Not Active | > 10 µM | 15 µM | > 10 µM | – | – | – |
| CCCCN1C[C@@H](O)C(O)(CCO)[C@@H](O)C1 (stereo partly specified) | – | – | > 10 µM | > 50 µM | > 10 µM | 360 µM | 167 µM | 252 µM |
| CCCCCCN1C[C@@H](O)C(O)(CCO)[C@@H](O)C1 (stereo partly specified) | Not Active | – | > 10 µM | > 50 µM | > 10 µM | – | 315 µM | 183 µM |
| OCCC1(O)[C@H](O)CNC[C@@H]1O (stereo partly specified) | – | Not Active | > 10 µM | > 50 µM | > 10 µM | 418 µM | – | 1830 µM |
| OCCN1C[C@@H](O)C(O)(CCO)[C@@H](O)C1 (stereo partly specified) | – | Not Active | > 10 µM | > 50 µM | > 10 µM | 252 µM | – | 873 µM |
| OCCN1C[C@H](O)[C@@H](O)[C@H](O)[C@H]1CO [MIGLITOL] | – | – | – | – | – | 171 µM | 1850 µM | – |
| CCCCCCCCN1C[C@@H](O)C(O)(CCO)[C@@H](O)C1 (stereo partly specified) | Not Active | Not Active | > 10 µM | > 50 µM | > 10 µM | – | – | – |

— ChEMBL document CHEMBL3351657, “γ-Hydroxyethyl piperidine iminosugar and N-alkylated derivatives: a study of their activity as glycosidase inhibitors and as immunosuppressive agents” (Bioorg Med Chem, 2014)
